In the library only some 3.1% were active in any assay of this set; here they are far more common.
Beta cell apopt = beta cell apoptosis inhibition | INS-1E cytokine-induced death, ATP luminescence, 48 h; percent of positive-control rescue, neutral wells zero | protection from apoptosis, % (test concentration not listed) | 0.8% of 300,000 active | AID 435005;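 active = Every replicate reaches about 75%, or at least half do and their mean reaches it too, limit read from the data; inconclusive = At least half of replicates reach the limit but their mean does not; inactive = Under half of replicates reach the limit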;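 also: 0% = cytokine-treated negative control wells and 100% = positive control rescue; higher means more ATP so stronger rescue from cytokine killing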
Bfl-1 A1 inh = inhibitors of the anti-apoptotic protein A1, read as caspase activation. MEF A1-2A-BIM cells, Caspase-Glo 3/7 luminescence, 3 h; percent of clofoctol response, vehicle zero. caspase activation, % (no concentration beside the values). 0.066% of 330,000 active;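 active = over half of replicate activation scores above 10%, or exactly half above 10 with the replicate mean above 10; inconclusive = replicate mean below 10 yet half the replicates above 10; inactive = over half of replicates below 10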
TAG inh = triacylglycerol accumulation inhibition. H9c2 cells, Nile Red lipid (TAG) fluorescence; cells loaded with 200 µM oleic acid. inhibition, % at 12.5 µM. 0.66% of 230,000 active;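 active = pattern-corrected inhibition of lipid staining of at least 50% with the nuclear-stain viability signal not falling by more than 50%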;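 also: 0% = DMSO wells and 100% = triacsin C control wells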
CSC inhib = cancer stem cell inhibition; cancer stem cell-like cells viability, luminescence; inhibition, % at 7.5 µM; 1.1% of 300,000 active; AID 2717; in the data active = inhibition above about 75%; inconclusive = no clear call, values can overlap the other calls; tested in HMLE shEcad cells
T cruzi inh = blocks replication of Trypanosoma cruzi | T. cruzi beta-gal in NIH3T3, luminescence, 90 h | inhibition, % (no concentration beside the values) | 1.4% of 300,000 active;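 active = mean inhibition across valid replicates above about 55%, limit read from the data; inconclusive = mean below that limit but half or more replicates reach it; inactive = mean below it, under half of replicates reach it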;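 also: signal also drops with host cell toxicity which is not excluded here; 0% = plate median of DMSO wells and 100% = zero luminescence signal; higher percent means less beta-gal luminescence so fewer parasites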
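System: NIH/3T3 fibroblasts plus reporter T. cruzi. Medium: DMEM plus 2% FBS. Probe or stimulus: 5000 reporter trypomastigotes per well. Compound: single 50 nL compound addition per well in DMSO. Incubation: co-culture of at least 90 h after 3 h attachment. Detection: GalScreen β-gal luminescence, detergent lysis, 60 min. Evaluation: parasite load inhibition, %.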
Calb FLC = affects C. albicans growth with fluconazole; growth inhibition, % (no concentration beside the values); C. albicans CaCi-2 (fluconazole-resistant clinical isolate) + fluconazole, Alamar Blue growth, 48 h; 0.57% of 300,000 active;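 active = growth inhibition above about 58% in most replicates, limit read from the data, passing the limit was not always enough; inconclusive = exactly half the replicates above a set limit; inactive = most replicates below a set limit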;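 also: all wells also contain fluconazole at 8 µg/ml as a sub-toxic cotreatment; 0% = median of DMSO wells and 100% = median of geldanamycin control wells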
Numbers without * were called inactive; ? = inconclusive; . = no result given.

SMILES	Beta cell apopt	Bfl-1 A1 inh	TAG inh	CSC inhib	T cruzi inh	Calb FLC
O=S(=O)(O)c1cccc2c(N=Nc3ccc(O)c4ncccc34)cccc12	0.6	-7.0	.	-5.6	-4.7	84.0*
CCOC(=O)C1=C(c2ccccc2)NC(N)=NC1c1ccc(OCc2ccc(Cl)cc2)c(OC)c1 (stereo unspecified)	-11.1	0.7	13.5	75.5*	21.2	-5.8
Cc1cc(/C=C(\C#N)C(=O)NCCc2c[nH]c3ccccc23)c(C)n1C	-4.2	0.1	.	13.0	-0.3	.
O=C(CC(O)c1ccncc1)c1ccccc1O (stereo unspecified)	.	.	7.4	.	.	.
Cc1noc(C)c1COc1ccccc1C(=O)NC(C)c1ccc(Cl)cc1 (stereo unspecified)	-2.1	0.8	-3.7	.	.	.
CCOC(=O)CC1CCCCN1C(=O)c1cc(COc2cccc3cnccc23)on1 (stereo unspecified)	96.2*	-2.1	.	8.7	-24.7	-1.7
C/C(=N\Nc1cc(C)nc(-c2ccccc2O)n1)c1ccccc1O	-1.7	-0.4	30.9	80.4*	34.8	?
COc1ccc(C2CC(c3cccs3)=NN2C(=O)CCl)cc1OC (stereo unspecified)	-36.3	2.3	.	71.6	61.7*	20.5
Cc1ccnc(NC(c2ccccc2)c2ccc3cccnc3c2O)c1 (stereo unspecified)	.	.	31.0	.	.	.
CN(C)CCCN(C(=O)c1ccc(S(=O)(=O)N(C)Cc2ccccc2)cc1)c1nc2cc3c(cc2s1)OCO3	113.7*	-0.2	19.5	6.8	34.5	2.2
O=C(Nc1nnc(SCc2ccc(Cl)cc2)s1)c1cnccn1	-5.8	0.5	.	37.1	-16.5	79.8*
COc1cc2c(-c3ccc(O)cc3)nc3c(c(C)nn3-c3ccccc3)c2cc1OC	52.9	0.6	.	87.6*	.	.
CCOC(=O)/C(=N\Nc1ccccc1Cl)N1CCN(c2ccccc2OC)CC1	2.8	-0.1	-10.8	40.5	67.2*	-19.2
CC(=O)Nc1ccc(C(=O)CN2C(=O)NC3(CCCc4ccccc43)C2=O)c(F)c1 (stereo unspecified)	3.6	3.2	3.4	4.6	.	.
O=C(Nc1cc(S(=O)(=O)Nc2ccc(Cl)cc2)ccc1N1CCCCC1)c1ccc(F)cc1	111.7*	0.1	14.7	90.5*	19.2	-1.8
CCSc1nnc(NC(=O)NC(CC)(C(F)(F)F)C(F)(F)F)s1	39.5	-0.4	5.7	98.8*	13.4	-17.6
Cc1nc(NC(=O)c2ccco2)sc1-c1csc(Nc2ccc(Cl)cc2Cl)n1	10.6	-2.7	19.8	56.5	59.1*	2.0
CCC(=O)NC(c1ccco1)c1cc(Br)c2cccnc2c1O (stereo unspecified)	.	.	-5.2	.	.	.
O=C(CCCCCCC(=O)Nc1ccccc1)NO	-3.8	-1.1	37.3	106.2*	-11.5	-11.3
COC(=O)c1ccc(COC(=O)[C@@H]2CC(O)CN2S(=O)(=O)c2ccccc2[N+](=O)[O-])cc1 (stereo partly specified)	0.9	-0.7	10.8	-3.9	-12.4	-2.4
CCOC(=O)c1cc(-c2ccccc2)sc1NC(=O)C(C)C	1.9	1.0	.	16.2	23.7	-6.3
O=C1CCc2cc(S(=O)(=O)Nc3ccccc3F)ccc2N1	-1.0	1.8	8.0	-5.8	.	.
Cc1cnc(C(=O)N(CC(C)C)c2c(N)n(CC(C)C)c(=O)[nH]c2=O)cn1	.	.	-9.7	.	.	.
COC(=O)c1ccc2c(=O)n(Cc3ccc4c(c3)OCO4)c(=S)[nH]c2c1	.	6.3*	.	.	1.2	-1.4
O=C(NCC(c1cccs1)N1CCOCC1)c1ccc(Cl)s1 (stereo unspecified)	1.7	0.3	.	77.9*	-35.6	-14.5
SMILES	Beta cell apopt	Bfl-1 A1 inh	TAG inh	CSC inhib	T cruzi inh	Calb FLC
COc1ccc(C2SCC(=O)N2Cc2ccccc2)cc1 (stereo unspecified)	-6.2	0.4	.	1.0	3.6	-9.1
O=C(NCc1ccc(F)cc1)C1CCCN1C(=O)Nc1cccc(F)c1 (stereo unspecified)	.	0.4	.	-9.7	-3.6	6.0
Cc1ccc(N=Nc2ccc(O)cc2)c(Br)c1	8.3	-4.1	2.6	86.8*	5.0	-10.4
COc1cc(C=C(c2nc3ccccc3s2)c2nc3ccccc3s2)ccc1O	-1.5	-0.5	-0.4	93.6*	35.4	-4.9
O=C(c1ccc2c(c1)OCO2)N1CCC2(CC1)Oc1ccc(F)cc1C(=O)C21CC(c2cccnc2)=NO1 (stereo unspecified)	-4.4	-0.2	-6.8	12.7	5.2	76.8*
CCOc1ncccc1C(=O)OCC(=O)NC1CCCCCC1	.	.	-7.1	.	.	.
COc1cnc(-c2ccccn2)nc1N(C)c1ccccc1	91.7*	-0.6	.	98.3*	65.8*	?
O=C(Nn1c(-c2ccc(Br)cc2)nc2ccccc2c1=O)c1cccnc1	-5.6	-0.6	-5.3	-3.8	-6.8	21.6
Cc1cc(N/N=C/c2ccccc2[N+](=O)[O-])nc(-n2nc(C)cc2C)n1	127.8*	-0.7	78.8	54.1	69.0*	-3.0
COc1ccc(OCC(NS(=O)(=O)c2ccc(-n3cnnn3)cc2)C(C)C)cc1 (stereo unspecified)	0.9	-0.2	.	10.3	6.9	13.2
Cc1ccc(/C=N/NC(=O)c2nnn(-c3nonc3N)c2CNc2ccccc2)cc1	0.0	0.4	.	-4.8	6.4	-2.7
CC1=NN(c2ccccc2)C(=O)/C1=C\c1c(C)[nH]n(-c2ccccc2)c1=O	-2.9	0.8	-5.9	-1.7	2.0	-17.9
Cc1nc(NC(=O)CC(C)C)sc1-c1csc(Nc2ccc(Cl)cc2Cl)n1	7.6	-0.3	30.6	80.1*	51.8	-0.1
CC(C)=CCc1c(O)ccc(C(=O)Cc2ccccc2)c1O	8.4	0.0	-24.8	96.6*	-4.0	-25.5
COc1ccc(OCc2cc(C(=O)N3CCCC(O)C3)no2)c2ccccc12 (stereo unspecified)	-8.2	-2.7	-8.1	2.8	-3.3	10.9
Cc1cccc[n+]1CC(=O)/C=C1\N(C)c2ccccc2C1(C)C	14.5	-0.7	.	31.2	10.1	-1.4
COc1cc(OC)c(/C=N/NC(N)=S)cc1Br	-13.8	0.1	9.5	0.6	19.3	32.2
CC1(C(=O)N2CCC(CC3CC(c4ccc(Cl)cc4)=NO3)(C(=O)NCC3CCCCC3)CC2)CC1 (stereo unspecified)	-1.5	0.2	13.4	-0.7	-18.4	24.6
COc1ccc2sc(-c3ccc(SC)cc3)c(-c3ccc(O)cc3)c2c1	17.0	1.3	.	107.4*	.	.
CCOC(=O)c1ccc(NC(=O)c2nc(S(=O)(=O)Cc3ccccc3)ncc2Cl)cc1	78.1*	1.4	.	102.9*	-9.1	-1.9
Cc1ccc(CN2CCC(Oc3cccc(C(=O)N(C)CCN(C)C)c3)CC2)cc1C	-0.4	0.2	23.7	-6.9	57.4*	1.1
COc1ccc(C=CC(=O)c2ccc(OC)c(OC)c2O)cc1OC	.	.	11.5	.	.	.
CCS(=O)(=O)c1ncc(Cl)c(C(=O)Nc2ccc(S(=O)(=O)N3CCC(C)CC3)cc2)n1	107.8*	41.7*	.	118.3*	62.0*	1.2
Oc1ccc(N2CCN(c3ncnc4sc(-c5ccccc5)cc34)CC2)cc1	.	.	6.4	.	58.3*	100.2*
COc1cccc(NC(=O)Nc2cc(C(=O)O)ccc2C)c1	-6.7	0.4	-5.8	-8.5	-3.6	-12.3

Screening data from PubChem.
